The source of these data is ChEMBL document CHEMBL1155892, “Characterization of polyketide metabolites from foliar endophytes of Picea glauca” (J Nat Prod, 2008).

One test deals with Saccharomyces cerevisiae. As to the kind of experiment: Toxicity against Saccharomyces cerevisiae by disc diffusion method. In kind it is functional, organism-based. In outline:
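Antifungal screen by disc diffusion. Dried extract, 50 mg dissolved in 1 mL CH2Cl2; 10 µL applied to each small filter disc under aseptic conditions, solvent left to evaporate overnight. Discs placed on malt extract agar plates inoculated with a lawn of yeast, incubated at 25 °C, and inhibition zones measured.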
In general terms: In agar diffusion tests the substance spreads into inoculated agar from a disc or well.

The next test relates to Choristoneura fumiferana. As to the kind of experiment: Toxicity against Choristoneura fumiferana assessed as reduction in body weight by diet incorporation assay. In kind it is functional, organism-based. The gist of the method:
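Spruce budworm diet-incorporation bioassay with disease-free larvae. Extract dissolved in CH2Cl2, mixed into synthetic diet at 400 µg/g, solvent evaporated overnight. Ten second-instar larvae per cup, 3 cups per extract, held at 25 °C, 55% RH, 16 h light/day until fifth instar (about 1 week). Each larva weighed and head capsule width measured. ANOVA with Fisher's LSD; rugulosin positive control, CH2Cl2 negative control.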

A further test deals with Hep 3B2. As to the kind of experiment: Cytotoxicity against human Hep3B cells. In kind it is functional, cell-based.

The source made the active and inactive calls. No cut-off for these calls is given here.

On to `COc1cc(OC)c(C(=O)O)c(C(C)=O)c1`, for which the outcome in the test on Saccharomyces cerevisiae and in the test with Choristoneura fumiferana was Active.
For `CCC[C@@H]1Cc2cc(OC)cc(O)c2C(=O)O1`, the result in the test with Saccharomyces cerevisiae and in the test on Choristoneura fumiferana was Active.
For `COC(=O)c1c(OC)cc(OC)cc1C(C)=O`, the outcome in the test with Saccharomyces cerevisiae and with Choristoneura fumiferana was Active.
As for `OCCc1ccc(O)cc1`, the outcome in the test with Saccharomyces cerevisiae and in the test with Choristoneura fumiferana was Active. In addition, the outcome in the test on Hep 3B2 was inactive.
With `C[C@@H]1Cc2c(C=O)ccc(O)c2C(=O)O1`, the outcome in the test on Saccharomyces cerevisiae and in the test with Choristoneura fumiferana was Active.
`Cc1ccc(O)c2c1C[C@@H](C)OC2=O`: the outcome in the test on Saccharomyces cerevisiae and in the test with Choristoneura fumiferana was Active.
For the molecule `COc1cc(OC)c2c(c1)C(C)OC2=O` (stereo not drawn), the result in the test on Saccharomyces cerevisiae and in the test on Choristoneura fumiferana was Active.
Turning to `COC(=O)c1ccc(O)c2c1C[C@@H](C)OC2=O`, the outcome in the test on Saccharomyces cerevisiae and in the test with Choristoneura fumiferana was Active.
Consider `C[C@@H]1Cc2cccc(O)c2C(=O)O1`, for which the result with Saccharomyces cerevisiae and with Choristoneura fumiferana was Active.
Regarding `CCCCC1=C(C)COC1=O`, the outcome with Saccharomyces cerevisiae and with Choristoneura fumiferana was Active.
Regarding `COC(=O)c1c(O)c(C)cc2oc3cccc(O)c3c(=O)c12`, the result in the test on Saccharomyces cerevisiae and with Choristoneura fumiferana was Active.
